Measurements: ChEMBL document CHEMBL4387707, “Structure-Activity Relationships for Itraconazole-Based Triazolone Analogues as Hedgehog Pathway Inhibitors” (J Med Chem, 2019)
Converted amounts (≈) assume the structure as drawn. Values belong to the molecule of their own block, whether it stands above or below them. The source made the active and inactive calls. The rule behind the calls is not given here.

What was measured:
[1] = Kinetic solubility of the compound in PBS at pH 7.4 by UPLC-MS/MS analysis; assay type: physicochemical; conditions: read-out: Kinetic_solubility
Medulloblastoma cell = test: Antiproliferative activity against medulloblastoma cells derived from conditional patched knockout mouse after 48 hrs by [3H]-thymidine incorporation assay; assay type: functional
How it was run: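 Cells are MERP medulloblastoma cells isolated from Math1-Cre-ER;Ptcfl/fl mouse tumors and cultured in vitro. Compounds were incubated for 48 h before the growth read-out. GI50 is the mean ± SEM of at least two separate experiments, each run in triplicate.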

[2] = Half life in human liver microsomes at 1 uM by UPLC-MS/MS analysis; assay type: ADME, Microsome
Cytochrome P450 3A4 = Cytochrome P450 3A4 (Homo sapiens, UniProt P08684); test: Inhibition of CYP3A4 (unknown origin) using midazolam as substrate by UPLC-MS/MS analysis; assay type: ADME
Sequence of Cytochrome P450 3A4 (P08684 whole entry): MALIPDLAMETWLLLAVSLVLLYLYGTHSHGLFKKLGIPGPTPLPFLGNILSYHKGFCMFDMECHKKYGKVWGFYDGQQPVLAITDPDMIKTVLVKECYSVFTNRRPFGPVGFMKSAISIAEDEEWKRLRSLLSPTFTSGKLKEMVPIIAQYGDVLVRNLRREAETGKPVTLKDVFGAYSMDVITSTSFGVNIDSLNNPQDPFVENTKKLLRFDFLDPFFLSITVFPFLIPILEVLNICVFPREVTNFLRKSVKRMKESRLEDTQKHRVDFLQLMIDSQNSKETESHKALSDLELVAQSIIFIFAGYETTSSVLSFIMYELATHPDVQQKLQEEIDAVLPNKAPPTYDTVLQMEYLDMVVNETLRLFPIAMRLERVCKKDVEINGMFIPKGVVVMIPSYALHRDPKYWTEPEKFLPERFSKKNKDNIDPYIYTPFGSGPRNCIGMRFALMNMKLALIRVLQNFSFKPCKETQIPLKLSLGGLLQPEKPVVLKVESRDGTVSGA

Protein smoothened = Protein smoothened (Mus musculus, UniProt P56726); test: Inhibition of smo-mediated hedgehog signaling pathway in mouse ASZ001 cells assessed as decrease in Gli1 mRNA expression after 48 hrs by qPCR method; assay type: cell-based
Sequence of Protein smoothened (P56726 whole entry): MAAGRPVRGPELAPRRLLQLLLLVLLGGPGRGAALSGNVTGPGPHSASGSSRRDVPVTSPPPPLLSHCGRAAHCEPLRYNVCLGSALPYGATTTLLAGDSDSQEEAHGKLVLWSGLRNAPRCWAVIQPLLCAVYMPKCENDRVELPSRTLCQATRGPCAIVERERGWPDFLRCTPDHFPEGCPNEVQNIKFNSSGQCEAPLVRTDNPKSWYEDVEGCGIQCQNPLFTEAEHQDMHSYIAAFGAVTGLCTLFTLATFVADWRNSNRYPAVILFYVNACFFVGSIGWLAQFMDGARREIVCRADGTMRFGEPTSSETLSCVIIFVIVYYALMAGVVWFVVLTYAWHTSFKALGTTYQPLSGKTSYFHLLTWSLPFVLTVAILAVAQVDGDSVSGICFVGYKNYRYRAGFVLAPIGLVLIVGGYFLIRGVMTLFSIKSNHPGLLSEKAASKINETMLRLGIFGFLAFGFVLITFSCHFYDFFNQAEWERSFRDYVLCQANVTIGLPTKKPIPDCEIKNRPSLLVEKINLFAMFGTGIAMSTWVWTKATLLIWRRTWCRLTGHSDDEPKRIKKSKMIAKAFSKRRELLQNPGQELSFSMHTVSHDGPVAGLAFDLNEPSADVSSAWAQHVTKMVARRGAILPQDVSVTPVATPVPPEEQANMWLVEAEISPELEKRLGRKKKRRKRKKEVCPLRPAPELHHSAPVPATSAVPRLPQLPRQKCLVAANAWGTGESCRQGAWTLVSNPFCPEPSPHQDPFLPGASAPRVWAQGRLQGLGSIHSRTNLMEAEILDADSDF
How it was run: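 Gli1 mRNA measured by qPCR after 48 h incubation with compound, normalized to actin as internal control. Concentrations judged cytotoxic (by visual assessment and/or a significant drop in actin expression) were excluded from analysis. IC50 given as mean ± SEM of at least two separate experiments, each in triplicate.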

Mus musculus = species: Mus musculus; test: Antiproliferative activity against mouse ASZ001 cells measured after 48 hrs by MTS/PMS assay; assay type: functional, cell-based
[3] = target: Voltage-gated inwardly rectifying potassium channel KCNH2 (Homo sapiens, UniProt Q12809); test: Inhibition of human ERG
Sequence of Voltage-gated inwardly rectifying potassium channel KCNH2 (Q12809 whole entry): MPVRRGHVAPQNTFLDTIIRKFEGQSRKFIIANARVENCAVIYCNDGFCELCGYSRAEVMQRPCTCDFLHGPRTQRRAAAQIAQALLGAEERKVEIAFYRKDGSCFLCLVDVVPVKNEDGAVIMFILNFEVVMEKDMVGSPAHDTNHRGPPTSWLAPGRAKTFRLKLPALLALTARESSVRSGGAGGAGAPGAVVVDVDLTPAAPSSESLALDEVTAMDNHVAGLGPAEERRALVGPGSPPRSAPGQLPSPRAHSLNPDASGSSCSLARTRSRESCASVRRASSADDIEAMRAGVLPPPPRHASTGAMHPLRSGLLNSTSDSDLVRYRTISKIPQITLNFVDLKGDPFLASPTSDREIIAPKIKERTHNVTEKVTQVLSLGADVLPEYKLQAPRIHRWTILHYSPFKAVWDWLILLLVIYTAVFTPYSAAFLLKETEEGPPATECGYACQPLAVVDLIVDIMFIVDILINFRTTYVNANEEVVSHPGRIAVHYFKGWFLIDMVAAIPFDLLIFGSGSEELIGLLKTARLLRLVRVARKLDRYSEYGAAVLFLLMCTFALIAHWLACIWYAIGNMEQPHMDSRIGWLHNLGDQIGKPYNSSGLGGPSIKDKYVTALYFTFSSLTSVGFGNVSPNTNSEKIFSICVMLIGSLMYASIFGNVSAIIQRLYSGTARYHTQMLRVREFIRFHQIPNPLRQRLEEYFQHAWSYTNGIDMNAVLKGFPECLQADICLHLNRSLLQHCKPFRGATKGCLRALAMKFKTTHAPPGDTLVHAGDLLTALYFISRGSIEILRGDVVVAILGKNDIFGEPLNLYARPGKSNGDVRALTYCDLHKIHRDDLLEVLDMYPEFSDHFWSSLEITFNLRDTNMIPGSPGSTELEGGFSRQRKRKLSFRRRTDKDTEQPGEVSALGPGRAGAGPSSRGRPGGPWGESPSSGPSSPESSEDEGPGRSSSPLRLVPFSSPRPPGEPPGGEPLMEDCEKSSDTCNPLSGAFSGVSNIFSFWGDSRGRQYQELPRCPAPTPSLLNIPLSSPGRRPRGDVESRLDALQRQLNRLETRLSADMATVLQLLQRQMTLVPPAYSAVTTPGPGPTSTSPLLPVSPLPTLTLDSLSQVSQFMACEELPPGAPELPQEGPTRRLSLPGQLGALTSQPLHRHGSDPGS

[4] = Intrinsic clearance in human liver microsomes at 1 uM by UPLC-MS/MS analysis; assay type: ADME, Microsome

SMILES: C[C@]1(c2ccc(Cl)cc2Cl)OC[C@@H](COc2ccc(N3CCN(c4ccc(NC(=O)NN)cc4)CC3)cc2)O1
solubility kinetic [1]: 1.4 nM (≈ 0.801 ng/mL)
GI50 (Medulloblastoma cell): 2.8 µM
t1/2 [2]: 11.5 min
IC50 (Cytochrome P450 3A4): > 30 µM

IC50 (Protein smoothened): > 10 µM
SMILES: C[C@@]1(c2ccc(Cl)cc2Cl)OC[C@@H](COc2ccc(N3CCN(c4ccc(NC(=O)c5ccccn5)cc4)CC3)cc2)O1

SMILES: CC[C@@H](C)n1ncn(-c2ccc(N3CCN(c4ccc(OC[C@@H]5CO[C@@](C)(c6ccc(Cl)cc6Cl)O5)cc4)CC3)cc2)c1=O (relative stereo)
solubility kinetic [1]: 1560 nM (≈ 996 ng/mL)
IC50 (Cytochrome P450 3A4): 1.02 µM

IC50 (Protein smoothened): > 10 µM
SMILES: C[C@]1(c2ccc(Cl)cc2Cl)OC[C@@H](COc2ccc(N3CCN(c4ccc(NC(=O)c5ccsc5)cc4)CC3)cc2)O1

IC50 (Protein smoothened): > 10 µM
SMILES: C[C@]1(c2ccc(Cl)cc2Cl)OC[C@@H](COc2ccc(N3CCN(c4ccc(NC(=O)c5ccccc5)cc4)CC3)cc2)O1

IC50 (Protein smoothened): > 10 µM
SMILES: C[C@]1(c2ccc(Cl)cc2Cl)OC[C@@H](COc2ccc(N3CCN(c4ccc(NC(=O)c5cccc(Cl)c5)cc4)CC3)cc2)O1

SMILES: CC(=O)c1cccc(C(=O)Nc2ccc(N3CCN(c4ccc(OC[C@@H]5CO[C@](C)(c6ccc(Cl)cc6Cl)O5)cc4)CC3)cc2)c1
Activity (Mus musculus): Active
solubility kinetic [1]: 1.4 nM (≈ 0.925 ng/mL)
t1/2 [2]: 11.4 min
IC50 (Cytochrome P450 3A4): > 30 µM
inhibition (INH) [3]: < 1%

SMILES: C[C@@]1(c2ccc(Cl)cc2Cl)OC[C@@H](COc2ccc(N3CCN(c4ccc(NC(=O)c5cccc(O)c5)cc4)CC3)cc2)O1
solubility kinetic [1]: 1.4 nM (≈ 0.888 ng/mL)
GI50 (Medulloblastoma cell): 2.8 µM
CLH [4]: < 3 µL/min/mg
t1/2 [2]: > 231 min
IC50 (Cytochrome P450 3A4): > 30 µM
inhibition (INH) [3]: 1.2%

SMILES: C[C@]1(c2ccc(Cl)cc2Cl)OC[C@@H](COc2ccc(N3CCN(c4ccc([N+](=O)[O-])cc4)CC3)cc2)O1
IC50 (Protein smoothened): 0.26 µM

SMILES: C[C@]1(c2ccc(Cl)cc2Cl)OC[C@@H](COc2ccc(N3CCN(c4ccc(-n5cn[nH]c5=O)cc4)CC3)cc2)O1
IC50 (Protein smoothened): 0.21 µM

IC50 (Protein smoothened): > 10 µM
SMILES: C[C@@]1(c2ccc(Cl)cc2Cl)OC[C@@H](COc2ccc(N3CCN(c4ccc(NC(=O)c5ccc6ccccc6c5)cc4)CC3)cc2)O1

SMILES: C[C@]1(c2ccc(Cl)cc2Cl)OC[C@@H](COc2ccc(N3CCN(c4ccc(NC(=O)c5ccc(O)cc5)cc4)CC3)cc2)O1
IC50 (Protein smoothened): 3 µM

IC50 (Protein smoothened): > 10 µM
SMILES: C[C@@]1(c2ccc(Cl)cc2Cl)OC[C@@H](COc2ccc(N3CCN(c4ccc(NC(=O)c5ccccc5O)cc4)CC3)cc2)O1

IC50 (Protein smoothened): > 10 µM
SMILES: C[C@]1(c2ccc(Cl)cc2Cl)OC[C@@H](COc2ccc(N3CCN(c4ccc(NC(=O)c5ccoc5)cc4)CC3)cc2)O1

SMILES: C[C@@]1(c2ccc(Cl)cc2Cl)OC[C@@H](COc2ccc(N3CCN(c4ccc(N)cc4)CC3)cc2)O1
IC50 (Protein smoothened): 0.92 µM

SMILES: CC[C@@H](C)n1ncn(-c2ccc(N3CCN(c4ccc(OC[C@@H]5CO[C@](C)(c6ccc(Cl)cc6Cl)O5)cc4)CC3)cc2)c1=O (relative stereo)
solubility kinetic [1]: 800 nM (≈ 511 ng/mL)
IC50 (Cytochrome P450 3A4): > 20 µM

IC50 (Protein smoothened): > 10 µM
SMILES: C[C@@]1(c2ccc(Cl)cc2Cl)OC[C@@H](COc2ccc(N3CCN(c4ccc(NC(=O)c5ccncc5)cc4)CC3)cc2)O1

SMILES: C[C@@]1(c2ccc(Cl)cc2Cl)OC[C@@H](COc2ccc(N3CCN(c4ccc(NC(=O)NN)cc4)CC3)cc2)O1
solubility kinetic [1]: 9.3 nM (≈ 5.32 ng/mL)
GI50 (Medulloblastoma cell): 0.5 µM
t1/2 [2]: 20.1 min
IC50 (Cytochrome P450 3A4): > 30 µM
inhibition (INH) [3]: 2.2%

IC50 (Protein smoothened): > 10 µM
SMILES: C[C@]1(c2ccc(Cl)cc2Cl)OC[C@@H](COc2ccc(N3CCN(c4ccc(NC(=O)c5ccncc5)cc4)CC3)cc2)O1

IC50 (Protein smoothened): > 10 µM
SMILES: C[C@@]1(c2ccc(Cl)cc2Cl)OC[C@@H](COc2ccc(N3CCN(c4ccc(NC(=O)c5ccccc5)cc4)CC3)cc2)O1

SMILES: C[C@]1(c2ccc(Cl)cc2Cl)OC[C@@H](COc2ccc(N3CCN(c4ccc(N)cc4)CC3)cc2)O1
IC50 (Protein smoothened): 0.39 µM

SMILES: C[C@@]1(c2ccc(Cl)cc2Cl)OC[C@@H](COc2ccc(N3CCN(c4ccc([N+](=O)[O-])cc4)CC3)cc2)O1
IC50 (Protein smoothened): 0.31 µM

SMILES: C[C@@]1(c2ccc(Cl)cc2Cl)OC[C@@H](COc2ccc(N3CCN(c4ccc(NC(=O)c5cccnc5)cc4)CC3)cc2)O1
solubility kinetic [1]: 4.2 nM (≈ 2.6 ng/mL)
GI50 (Medulloblastoma cell): > 10 µM
t1/2 [2]: 59.9 min
IC50 (Cytochrome P450 3A4): > 30 µM

SMILES: COc1cccc(C(=O)Nc2ccc(N3CCN(c4ccc(OC[C@@H]5CO[C@](C)(c6ccc(Cl)cc6Cl)O5)cc4)CC3)cc2)c1
IC50 (Protein smoothened): 5.7 µM

SMILES: C[C@@]1(c2ccc(Cl)cc2Cl)OC[C@@H](COc2ccc(N3CCN(c4ccc(-n5cn[nH]c5=O)cc4)CC3)cc2)O1
IC50 (Protein smoothened): 0.14 µM

SMILES: C[C@]1(c2ccc(Cl)cc2Cl)OC[C@@H](COc2ccc(N3CCN(c4ccc(NC(=O)c5cccc(O)c5)cc4)CC3)cc2)O1
Activity (Mus musculus): Active
solubility kinetic [1]: 1.6 nM (≈ 1.02 ng/mL)
GI50 (Medulloblastoma cell): 0.35 µM
t1/2 [2]: 19.9 min
IC50 (Cytochrome P450 3A4): 11.4 µM
inhibition (INH) [3]: < 1%

IC50 (Protein smoothened): > 10 µM
SMILES: C[C@]1(c2ccc(Cl)cc2Cl)OC[C@@H](COc2ccc(N3CCN(c4ccc(NC(=O)c5ccc6ccccc6c5)cc4)CC3)cc2)O1

SMILES: C[C@]1(c2ccc(Cl)cc2Cl)OC[C@@H](COc2ccc(N3CCN(c4ccc(NC(=O)c5ccccc5O)cc4)CC3)cc2)O1
IC50 (Protein smoothened): 2.2 µM

SMILES: C[C@]1(c2ccc(Cl)cc2Cl)OC[C@@H](COc2ccc(N3CCN(c4ccc(NC(=O)c5cccnc5)cc4)CC3)cc2)O1
solubility kinetic [1]: 6.9 nM (≈ 4.27 ng/mL)
GI50 (Medulloblastoma cell): 1.1 µM
t1/2 [2]: 8.9 min
IC50 (Cytochrome P450 3A4): > 20 µM
inhibition (INH) [3]: < 1%

SMILES: C[C@]1(c2ccc(Cl)cc2Cl)OC[C@@H](COc2ccc(N3CCN(c4ccc(NC(=O)c5ccccn5)cc4)CC3)cc2)O1
IC50 (Protein smoothened): 3.9 µM

IC50 (Protein smoothened): > 10 µM
SMILES: C[C@@]1(c2ccc(Cl)cc2Cl)OC[C@@H](COc2ccc(N3CCN(c4ccc(NC(=O)c5ccc(O)cc5)cc4)CC3)cc2)O1

SMILES: CCC(C)n1ncn(-c2ccc(N3CCN(c4ccc(OCC5COC(Cn6cncn6)(c6ccc(Cl)cc6Cl)O5)cc4)CC3)cc2)c1=O (configuration not stated) [ITRACONAZOLE]
inhibition (INH) [3]: < 1%
